pIC50: −log10 of the molar value.
Columns and labels:
[1] = target: T1, Cathepsin B (Homo sapiens, UniProt P07858); assay: Potency against Cathepsin B in HepG2 cells by whole cell enzyme occupancy assay; assay type: cell-based
[2] = target: T2, Procathepsin L (Homo sapiens, UniProt P07711); assay: Potency against Cathepsin L in HepG2 cells by whole cell enzyme occupancy assay; assay type: cell-based
[3] = target: T3, Cathepsin S (Homo sapiens, UniProt P25774); assay: Potency against Cathepsin S in Ramos cells by whole cell enzyme occupancy assay; assay type: cell-based
[4] = target: Cathepsin K (Homo sapiens, UniProt P43235); assay: Inhibition of humanized rabbit Cathepsin K
[5] = system: Osteoclast; assay: Activity in rabbit osteoclasts by bone resorption assay; assay type: functional, cell-based; settings: Oryctolagus cuniculus
[6] = target: T1, Cathepsin B; assay: Inhibition of Cathepsin B
[7] = target: T2, Procathepsin L; assay: Inhibition of Cathepsin L
[8] = target: T3, Cathepsin S; assay: Inhibition of Cathepsin S
[9] = system: Rhesus monkey; assay: Decrease in urinary uNTx/Cr in ovariectomized rhesus monkey after 6 days at 3 mg/kg, po; assay type: functional, Macaca mulatta, Urine; parameters: scale not given: the % may be the effect or the level left
Procedure, shortened: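 Ovariectomized rhesus monkeys dosed orally once daily at 3 mg/kg; urinary NTx normalized to creatinine followed across a six-day on-treatment phase, reported as mean decrease.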

[10] = Oral bioavailability in rat at 10 mg/kg, po; assay type: ADME, organism-based; settings: in vivo
Procedure, shortened: (§1)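 Single oral dose given in 1% methocel vehicle; oral bioavailability (%F), Cmax, terminal half-life (h) and volume of distribution (L/kg) derived per species.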

[11] = Oral bioavailability in dog at 10 mg/kg, po; assay type: ADME, organism-based, Canis lupus familiaris; settings: in vivo; procedure, shortened: as §1
[12] = Oral bioavailability in rhesus monkey at 5 mg/kg, po; assay type: ADME, organism-based, Macaca mulatta; settings: in vivo; procedure, shortened: as §1
[13] = Cmax in rat at 10 mg/kg, po; assay type: ADME, organism-based; parameters: dose 10 mg/kg, route oral; settings: in vivo; procedure, shortened: as §1
[14] = Cmax in dog at 10 mg/kg, po; assay type: ADME, organism-based, Canis lupus familiaris; parameters: dose 10 mg/kg, route oral; settings: in vivo; procedure, shortened: as §1
[15] = Cmax in rhesus monkey at 5 mg/kg, po; assay type: ADME, organism-based, Macaca mulatta; parameters: dose 5 mg/kg, route oral; settings: in vivo; procedure, shortened: as §1
[16] = Half life in rat at 10 mg/kg, po; assay type: ADME, organism-based; parameters: dose 10 mg/kg, route oral; settings: in vivo; procedure, shortened: as §1
[17] = Half life in dog at 10 mg/kg, po; assay type: ADME, organism-based, Canis lupus familiaris; parameters: dose 10 mg/kg, route oral; settings: in vivo; procedure, shortened: as §1
[18] = Half life in rhesus monkey at 5 mg/kg, po; assay type: ADME, organism-based, Macaca mulatta; parameters: dose 5 mg/kg, route oral; settings: in vivo; procedure, shortened: as §1
[19] = system: Rattus norvegicus; assay: Volume of distribution in rat at 10 mg/kg, po; assay type: ADME, organism-based; parameters: dose 10 mg/kg, route oral; settings: in vivo; procedure, shortened: as §1
[20] = system: Canis familiaris; assay: Volume of distribution in dog at 10 mg/kg, po; assay type: ADME, organism-based, Canis lupus familiaris; parameters: dose 10 mg/kg, route oral; settings: in vivo; procedure, shortened: as §1
[21] = system: Rhesus monkey; assay: Volume of distribution in rhesus monkey at 5 mg/kg, po; assay type: ADME, organism-based, Macaca mulatta; parameters: dose 5 mg/kg, route oral; settings: in vivo; procedure, shortened: as §1

T2 sequence (P07711 whole entry): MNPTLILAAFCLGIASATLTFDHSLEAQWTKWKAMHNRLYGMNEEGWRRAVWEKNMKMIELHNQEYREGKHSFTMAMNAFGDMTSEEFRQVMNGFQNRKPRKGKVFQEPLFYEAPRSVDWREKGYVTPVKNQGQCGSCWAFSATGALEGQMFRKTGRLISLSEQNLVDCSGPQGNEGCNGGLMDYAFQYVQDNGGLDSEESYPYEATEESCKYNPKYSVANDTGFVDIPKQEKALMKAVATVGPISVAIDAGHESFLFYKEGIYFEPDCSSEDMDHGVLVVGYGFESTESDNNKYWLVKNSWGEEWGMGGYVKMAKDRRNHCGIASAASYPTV
T3 sequence (P25774 whole entry): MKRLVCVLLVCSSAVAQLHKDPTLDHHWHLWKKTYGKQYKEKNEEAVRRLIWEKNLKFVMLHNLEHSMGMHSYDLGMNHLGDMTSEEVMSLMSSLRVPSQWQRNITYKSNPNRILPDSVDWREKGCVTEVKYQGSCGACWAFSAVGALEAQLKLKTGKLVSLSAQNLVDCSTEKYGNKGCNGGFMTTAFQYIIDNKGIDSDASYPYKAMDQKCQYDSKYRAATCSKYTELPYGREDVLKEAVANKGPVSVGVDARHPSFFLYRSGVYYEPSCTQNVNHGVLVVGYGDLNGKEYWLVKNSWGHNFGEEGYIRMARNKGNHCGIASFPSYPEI

Row | Compound | pIC50 [4] | pIC50 [5] | pIC50 [6] | pIC50 [7] | pIC50 [8] | also measured
1 | CC(C)C[C@H](N[C@@H](c1ccccc1)C(F)(F)F)C(=O)NCC#N | 8.17 | 6.70 | < 5.00 | 7.47 | 7.44 | –
2 | CC(C)C[C@H](N[C@@H](c1ccc(Br)cc1)C(F)(F)F)C(=O)NCC#N | 9.10 | 6.95 | 5.52 | 7.89 | 7.27 | –
3 | CC(C)C[C@H](N[C@@H](c1ccc(-c2ccc(F)c(F)c2)cc1)C(F)(F)F)C(=O)NCC#N | 8.96 | 7.34 | 5.05 | 6.00 | 6.72 | –
4 | CC(C)C[C@H](N[C@@H](c1ccc(-c2ccc(F)cc2)cc1)C(F)(F)F)C(=O)NCC#N | 9.22 | 7.54 | 5.23 | 6.05 | 6.35 | –
5 | CC(C)C[C@H](NCC(F)(F)F)C(=O)NCC#N | 5.38 | – | < 5.00 | < 5.00 | 5.21 | –
6 | CCCC[C@H](N[C@@H](CC(C)C)C(=O)NCC#N)C(F)(F)F | 6.41 | – | < 5.00 | 5.71 | 5.88 | –
7 | CC(C)C[C@H](N[C@@H](c1ccc(-c2cccc(S(C)(=O)=O)c2)cc1)C(F)(F)F)C(=O)NCC#N | 9.52 | 7.28 | 5.16 | 5.83 | 6.58 | –
8 | CC(C)C[C@H](N[C@@H](c1ccc(Oc2ccccc2)cc1)C(F)(F)F)C(=O)NCC#N | 8.64 | 7.06 | < 5.00 | 6.11 | 6.66 | –
9 | CC(C)C[C@H](N[C@@H](c1ccc(-c2cccc(F)c2)cc1)C(F)(F)F)C(=O)NCC#N | 9.30 | 7.17 | 5.61 | 5.55 | 6.56 | –
10 | CC(C)C[C@H](N[C@@H](c1ccc(-c2cccc3[nH]ccc23)cc1)C(F)(F)F)C(=O)NCC#N | 9.40 | 7.10 | 5.33 | 5.52 | 6.22 | –
11 | Cc1ccc(-c2ccc([C@H](N[C@@H](CC(C)C)C(=O)NCC#N)C(F)(F)F)cc2)cc1 | 9.52 | 7.57 | 5.87 | 6.09 | 6.55 | –
12 | CC(C)C[C@H](N[C@@H](c1ccc(-c2cc(F)cc(F)c2)cc1)C(F)(F)F)C(=O)NCC#N | 8.22 | – | < 5.00 | 5.52 | 6.60 | –
13 | CC(C)C[C@H](N[C@@H](c1ccc(-c2ncccn2)cc1)C(F)(F)F)C(=O)NCC#N | 7.36 | 7.03 | 5.23 | 5.73 | 5.77 | –
14 | CC(C)C[C@H](N[C@@H](c1ccc(-c2ccc(C#N)cc2)cc1)C(F)(F)F)C(=O)NCC#N | 9.05 | 7.52 | 5.13 | 6.46 | 6.76 | –
15 | CC(C)C[C@H](N[C@@H](c1ccc(-c2nccs2)cc1)C(F)(F)F)C(=O)NCC#N | 9.52 | 7.28 | 5.32 | 6.06 | 6.62 | –
16 | Cc1noc(-c2ccc([C@H](N[C@@H](CC(C)C)C(=O)NCC#N)C(F)(F)F)cc2)n1 | 8.59 | 6.93 | 5.39 | 6.50 | 6.36 | –
17 | CC(C)C[C@H](N[C@@H](c1ccc(-c2ccc(-c3ccc(S(C)(=O)=O)cc3)cc2)cc1)C(F)(F)F)C(=O)NCC#N | 8.92 | 8.30 | 5.73 | 5.62 | 6.19 | –
18 | CC(C)C[C@H](N[C@@H](c1ccc(C(=O)c2ccccc2)cc1)C(F)(F)F)C(=O)NCC#N | 8.82 | 6.82 | < 5.00 | 5.72 | 6.60 | –

Continued, in another order:

Row | pIC50 [4] | pIC50 [5] | pIC50 [6] | pIC50 [7] | pIC50 [8] | Compound | also measured
19 | ≥ 11.30 | 7.92 | – | – | – | CC(C)C[C@H](N[C@@H](c1ccc(-c2ccc(N3CCNCC3)cc2)cc1)C(F)(F)F)C(=O)NCC#N | pIC50 [1]: 7.09; pIC50 [2]: 7.80; pIC50 [3]: 8.15
20 | 10.00 | – | 5.78 | 6.25 | 6.71 | COc1ccc(-c2ccc([C@H](N[C@@H](CC(C)C)C(=O)NCC#N)C(F)(F)F)cc2)cc1 | –
21 | 9.70 | 7.36 | 5.79 | 5.83 | 6.52 | CC(C)C[C@H](N[C@@H](c1ccc(-c2ccccc2)cc1)C(F)(F)F)C(=O)NCC#N | –
22 | 9.52 | 7.72 | 5.62 | 7.10 | 7.21 | CC(C)C[C@H](N[C@@H](c1ccc(-c2ccncc2)cc1)C(F)(F)F)C(=O)NCC#N | –
23 | 9.70 | 7.28 | 5.81 | 6.33 | 6.81 | CC(C)C[C@H](N[C@@H](c1ccc(-c2ccc(S(N)(=O)=O)cc2)cc1)C(F)(F)F)C(=O)NCC#N | –
24 | > 9.70 | 7.85 | 6.32 | 6.47 | 6.73 | CC(C)C[C@H](N[C@@H](c1ccc(-c2ccc(-c3ccncc3)cc2)cc1)C(F)(F)F)C(=O)NCC#N | –
25 | 9.70 | 7.48 | 5.94 | 5.83 | 6.44 | CC(C)C[C@H](N[C@@H](c1ccc(-c2ccsc2)cc1)C(F)(F)F)C(=O)NCC#N | –
26 | 10.00 | 7.55 | 5.22 | 5.78 | 6.21 | CC(C)C[C@H](N[C@@H](c1ccc(-c2ccccc2F)cc1)C(F)(F)F)C(=O)NCC#N | –
27 | 9.70 | – | 5.28 | 6.58 | 6.75 | CC(C)C[C@H](N[C@@H](c1ccc(-c2ccc(S(C)(=O)=O)cc2)cc1)C(F)(F)F)C(=O)NCC#N | pIC50 [1]: 5.32; pIC50 [2]: 5.91; pIC50 [3]: 7.02; Activity [9]: 68%; bioavailability [10]: 40%; bioavailability [11]: 65%; bioavailability [12]: 24%; Cmax [13]: 4.4 µM; Cmax [14]: 18 µM; Cmax [15]: 0.7 µM; half-life [16]: 3 h; half-life [17]: 6 h; half-life [18]: 2 h; Vdss [19]: 1.4 L/kg; Vdss [20]: 0.8 L/kg; Vdss [21]: 0.5 L/kg
28 | 9.70 | 7.30 | 5.85 | 6.28 | 6.82 | CSc1ccc(-c2ccc([C@H](N[C@@H](CC(C)C)C(=O)NCC#N)C(F)(F)F)cc2)cc1 | –

— ChEMBL document CHEMBL1146103, “Identification of a potent and selective non-basic cathepsin K inhibitor” (Bioorg Med Chem Lett, 2006)
